Assay results published in ChEMBL document CHEMBL1140981, “Substrate optimization for monitoring cathepsin C activity in live cells” (Bioorg Med Chem, 2009).
The source made the active and inactive calls. The calls are words filed in the database; no cut-off is given here.

Legend:
[1] = target: Cathepsin S (Homo sapiens, UniProt P25774); experiment: Inhibition of human recombinant cathepsin S by fluorescence assay
[2] = target: T1, Pro-cathepsin H (Homo sapiens, UniProt P09668); experiment: Inhibition of human recombinant cathepsin H by fluorescence assay
T1 sequence (P09668 whole entry): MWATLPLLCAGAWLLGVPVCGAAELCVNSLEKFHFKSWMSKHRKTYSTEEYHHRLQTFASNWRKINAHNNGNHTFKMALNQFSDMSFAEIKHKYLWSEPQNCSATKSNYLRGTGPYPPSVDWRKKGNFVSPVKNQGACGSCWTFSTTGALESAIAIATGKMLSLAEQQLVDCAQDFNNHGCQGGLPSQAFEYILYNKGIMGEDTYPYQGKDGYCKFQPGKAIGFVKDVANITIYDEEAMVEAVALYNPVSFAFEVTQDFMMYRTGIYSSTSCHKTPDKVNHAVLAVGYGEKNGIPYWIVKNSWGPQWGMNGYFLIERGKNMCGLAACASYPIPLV
How it was run: (§1)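 Recombinant human enzyme was preincubated with inhibitor for 20 min. Substrate was then added: H-Arg-AMC for cathepsin H, H₂N-Gly-Phe-AMC for cathepsin C. Buffer was 100 mM NaOAc, 1 mM EDTA, 0.01% Brij-35, 5 mM DTT, pH 5.5, 37 °C. AMC release was read by fluorescence, ex 380/em 450 nm. Progress curves were fitted to the Morrison equation, and apparent values were converted to Ki assuming competitive inhibition.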

[3] = target: T2, Cathepsin K (Homo sapiens, UniProt P43235); experiment: Inhibition of human recombinant cathepsin K by fluorescence assay
T2 sequence (P43235 whole entry): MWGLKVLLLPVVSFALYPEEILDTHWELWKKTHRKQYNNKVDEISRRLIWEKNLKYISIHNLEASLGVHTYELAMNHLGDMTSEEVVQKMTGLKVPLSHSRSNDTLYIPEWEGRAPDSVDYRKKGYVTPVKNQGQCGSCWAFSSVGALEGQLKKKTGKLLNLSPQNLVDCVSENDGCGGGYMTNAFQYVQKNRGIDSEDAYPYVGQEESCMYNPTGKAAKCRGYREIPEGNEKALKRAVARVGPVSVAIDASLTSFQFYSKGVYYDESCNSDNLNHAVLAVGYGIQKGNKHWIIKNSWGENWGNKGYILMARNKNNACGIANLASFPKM

[4] = target: Cathepsin B (Homo sapiens, UniProt P07858); experiment: Inhibition of human recombinant cathepsin B by fluorescence assay
[5] = target: T3, Dipeptidyl peptidase 1 (Homo sapiens, UniProt P53634); experiment: Blockade of conjugation of cathepsin C in human B721 cells to I125-labeled (S)-2-amino-N-((S)-1-(4-hydroxy-3-iodophenylsulfonyl)-5-phenylpent-1-en-3-yl)pentanamide pretreated for 30 mins before addition of I125-labeled (S)-2-amino-N-((S)-1-(4-hydroxy-3-iodophenylsulfonyl)-5-phenylpent-1-en-3-yl)pentanamide by SDS-PAGE; assay type: cell-based
How it was run: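 B721 cells at 1 × 10⁶ cells/mL were preincubated with compound or DMSO (final 50, 10, 1, 0.1, 0 μM) for 30 min at 37 °C, 5% CO2. ¹²⁵I-labeled probe was then added at 2 nM for another 30 min at 37 °C. Cells were pelleted, lysed and boiled. Labeled cathepsin C was resolved by SDS–PAGE and quantified by phosphorimaging.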

[6] = target: T3, Dipeptidyl peptidase 1; experiment: Inhibition of cathepsin C in human B721 cells by FACS assay; assay type: cell-based
How it was run: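 B721 EBV-immortalized B cells were washed and resuspended in serum-free, phenol red-free RPMI 1640 at 1 × 10⁶ cells/mL. Cells were pretreated with compound or DMSO (final 10, 3.3, 1.1, 0.37, 0.12, 0 μM) for 30 min at 37 °C, 5% CO2. (H₂N-Abu-Hph)₂-rhodamine (final 2 μM) and propidium iodide (4 μg/mL) were added. Flow cytometry read ex 488/em 530 nm at three time points 15 min apart.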

[7] = target: T3, Dipeptidyl peptidase 1; experiment: Inhibition of human recombinant cathepsin C by fluorescence assay; how it was run: as §1
[8] = organism: Homo sapiens; experiment: Selectivity for human recombinant cathepsin C over human recombinant cathepsin K
[9] = target: Procathepsin L (Homo sapiens) (UniProt P07711); experiment: Inhibition of human recombinant cathepsin L by fluorescence assay
[10] = organism: Homo sapiens; experiment: Selectivity for human recombinant cathepsin C over human recombinant cathepsin S
[11] = organism: Homo sapiens; experiment: Selectivity for human recombinant cathepsin C over human recombinant cathepsin B
[12] = organism: Homo sapiens; experiment: Selectivity for human recombinant cathepsin C over human recombinant cathepsin H
[13] = organism: Homo sapiens; experiment: Selectivity for human recombinant cathepsin C over human recombinant cathepsin L
[14] = target: T3, Dipeptidyl peptidase 1; experiment: Binding affinity to cathepsin C in human B721 cells assessed as cellular compound turnover in presence of (S)-2-Amino-pentanoic acid ((S)-3-methanesulfonyl-1-phenethyl-allyl)-amide; assay type: cell-based

T3 sequence (P53634 25-134 limits assumed): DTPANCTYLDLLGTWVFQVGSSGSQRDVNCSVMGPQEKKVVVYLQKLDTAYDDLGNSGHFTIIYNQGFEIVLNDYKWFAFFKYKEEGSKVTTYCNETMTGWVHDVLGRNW
T3 sequence (P53634 231-394 limits assumed): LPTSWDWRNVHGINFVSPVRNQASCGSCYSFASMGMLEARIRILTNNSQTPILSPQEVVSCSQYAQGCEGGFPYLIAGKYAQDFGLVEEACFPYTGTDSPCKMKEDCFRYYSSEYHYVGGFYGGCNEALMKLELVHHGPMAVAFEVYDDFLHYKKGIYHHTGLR
T3 sequence (P53634 395-463 limits assumed): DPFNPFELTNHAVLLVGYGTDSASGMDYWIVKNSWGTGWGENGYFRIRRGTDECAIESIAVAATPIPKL
Chain of Cathepsin S (P25774 whole entry): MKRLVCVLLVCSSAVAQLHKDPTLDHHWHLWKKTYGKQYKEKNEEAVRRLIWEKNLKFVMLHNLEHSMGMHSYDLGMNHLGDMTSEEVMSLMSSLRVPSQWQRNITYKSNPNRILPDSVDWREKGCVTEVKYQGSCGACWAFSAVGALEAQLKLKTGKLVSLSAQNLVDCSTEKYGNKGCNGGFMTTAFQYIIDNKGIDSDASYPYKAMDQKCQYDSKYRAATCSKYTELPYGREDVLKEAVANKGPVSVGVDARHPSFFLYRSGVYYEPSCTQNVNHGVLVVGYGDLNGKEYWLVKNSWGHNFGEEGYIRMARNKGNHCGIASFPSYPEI
Chain of Procathepsin L (Homo sapiens) (P07711 114-333 limits assumed): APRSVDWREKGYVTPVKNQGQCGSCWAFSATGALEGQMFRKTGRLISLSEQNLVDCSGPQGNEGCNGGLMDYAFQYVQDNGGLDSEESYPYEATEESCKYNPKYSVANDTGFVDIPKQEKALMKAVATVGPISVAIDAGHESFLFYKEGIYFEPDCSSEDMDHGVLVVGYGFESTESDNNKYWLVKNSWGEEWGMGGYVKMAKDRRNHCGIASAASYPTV

| Structure (SMILES) | Ki [1] | Ki [2] | Ki [3] | Ki [4] | IC50 [5] | IC50 [6] | INH [7] | Activity [8] | INH [9] | Activity [10] | Activity [11] | Activity [12] | Activity [13] | Activity [14] |
| --- | --- | --- | --- | --- | --- | --- | --- | --- | --- | --- | --- | --- | --- | --- |
| CC(C)C[C@H](NC(=O)N1CCOCC1)C(=O)N[C@H](/C=C/S(=O)(=O)c1ccccc1)CCc1ccccc1 | < 0.0001 µM | 1.4 µM | 0.0012 µM | 0.064 µM | 4 µM | 2.6 µM | 1800 nM |  |  |  |  |  |  |  |
| CC[C@H](N)C(=O)N[C@H](C#N)Cc1ccc(-c2ccccc2)cc1 | > 100 µM | 3.7 µM | 18 µM | > 100 µM | 10 µM | 6.1 µM | 1.5 nM |  |  |  |  |  |  |  |
| CCC[C@H](N)C(=O)N[C@H](/C=C/S(=O)(=O)c1ccccc1)CCc1ccccc1 | 0.0055 µM | 0.137 µM | 0.12 µM | 1.1 µM | 0.1 µM | 0.07 µM | 0.2 nM | 75 | 20 nM | 75 | 75 | 75 | 75 |  |
| O=C1OC2(c3ccc(NC(=O)[C@H](CCc4ccccc4)NC(=O)[C@@H]4CCCN4)cc3Oc3cc(NC(=O)[C@H](CCc4ccccc4)NC(=O)[C@@H]4CCCN4)ccc32)c2ccccc21 |  |  |  |  |  |  |  |  |  |  |  |  |  | inactive |
| CC[C@H](N)C(=O)N[C@@H](CCc1ccccc1)C(=O)Nc1ccc2c(c1)Oc1cc(NC(=O)[C@H](CCc3ccccc3)NC(=O)[C@@H](N)CC)ccc1C21OC(=O)c2ccccc21 |  |  |  |  |  |  |  |  |  |  |  |  |  | inactive |
| CCC[C@H](N)C(=O)N[C@@H](CCc1ccccc1)C(=O)Nc1ccc2c(c1)Oc1cc(NC(=O)[C@H](CCc3ccccc3)NC(=O)[C@@H](N)CCC)ccc1C21OC(=O)c2ccccc21 |  |  |  |  |  |  |  |  |  |  |  |  |  | inactive |
